Reference: ChEMBL document CHEMBL1155940, “Synthesis and preliminary pharmacological evaluation of novel derivatives of L-beta-threo-benzylaspartate as inhibitors of the neuronal glutamate transporter EAAT3” (Bioorg Med Chem, 2008)

Organism: Homo sapiens
Experiment: Selectivity for human EAAT3 over human EAAT1 expressed in mouse C17.2 cells
Type: cell-based

Row | Structure (SMILES) | fold change (FC)
1 | N[C@H](C(=O)O)[C@H](Cc1ccccc1)C(=O)O | 10

Organism: Homo sapiens
Experiment: Selectivity for human EAAT3 over human EAAT2 expressed in mouse C17.2 cells
Type: cell-based

Row | Structure (SMILES) | fold change (FC)
2 | N[C@H](C(=O)O)[C@H](Cc1ccccc1)C(=O)O | 10

Molecular target: T1, Excitatory amino acid transporter 3 (Homo sapiens, UniProt P43005)
T1 sequence (P43005 whole entry): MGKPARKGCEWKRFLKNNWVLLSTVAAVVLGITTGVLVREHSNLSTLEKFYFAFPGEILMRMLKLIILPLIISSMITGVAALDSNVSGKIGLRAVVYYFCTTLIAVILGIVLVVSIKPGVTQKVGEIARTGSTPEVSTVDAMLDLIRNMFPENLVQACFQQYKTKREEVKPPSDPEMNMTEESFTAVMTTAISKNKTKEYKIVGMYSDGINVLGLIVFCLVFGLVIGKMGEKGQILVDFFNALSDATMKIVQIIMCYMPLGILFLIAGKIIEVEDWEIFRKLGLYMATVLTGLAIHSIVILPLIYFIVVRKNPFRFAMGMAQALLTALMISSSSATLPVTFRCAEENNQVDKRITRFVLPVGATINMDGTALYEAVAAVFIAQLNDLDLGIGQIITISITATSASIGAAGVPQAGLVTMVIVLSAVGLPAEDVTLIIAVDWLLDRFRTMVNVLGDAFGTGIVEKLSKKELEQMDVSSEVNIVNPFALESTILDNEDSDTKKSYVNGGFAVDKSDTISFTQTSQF
Experiment: Displacement of [3H]D-aspartate from human EAAT3 expressed in mouse C17.2 cells
Type: cell-based
How it was run: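 C17.2 neuroprogenitor cells (passages 10–20) seeded at 5 × 10^4/well, transiently transfected with human EAAT3 plasmid 24 h after plating, assayed 24 h later. Cells preincubated 5 min at 37°C in HEPES-buffered saline, pH 7.4, then given 1 µM 3H-D-aspartate with varying inhibitor concentrations. Rinsed with ice-cold buffer after uptake and read by scintillation counting. Corrected for 4°C background. IC50 from a one-site fit, ±SEM.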

Row | IC50 [µM] | Structure (SMILES)
3 | 21.1 | N[C@H](C(=O)O)[C@@H](Cc1cccc(F)c1)C(=O)O
4 | 2.46 | N[C@H](C(=O)O)[C@H](Cc1cccc(F)c1)C(=O)O

Molecular target: T2, Excitatory amino acid transporter 3 (Homo sapiens) (UniProt P43005)
T2 sequence (whole entry): T1 sequence (P43005 whole entry)
Experiment: Residual [3H]D-aspartate uptake at human EAAT3 expressed in mouse C17.2 cells at 100 uM relative to control

Row | Structure (SMILES) | residual activity [%]
5 | N[C@H](C(=O)O)C(Cc1ccc([N+](=O)[O-])cc1)C(=O)O (stereo not given in full) | 65
6 | N[C@H](C(=O)O)C(Cc1c(Cl)cccc1Cl)C(=O)O (stereo not given in full) | 86
7 | N[C@H](C(=O)O)C(Cc1ccc(F)cc1)C(=O)O (mixture of isomers) | 7
8 | N[C@H](C(=O)O)[C@H](Cc1ccccc1)C(=O)O | 1
9 | N[C@H](C(=O)O)C(Cc1ccc2ccccc2c1)C(=O)O (stereo not given in full) | 68
10 | Cc1cc(C)cc(CC(C(=O)O)[C@H](N)C(=O)O)c1 (mixture of isomers) | 36

The next lines start with the values.

Row | residual activity [%] | Structure (SMILES)
11 | 4 | N[C@H](C(=O)O)C(Cc1ccccc1)C(=O)O (stereo not given in full)
12 | 8 | N[C@H](C(=O)O)C(Cc1cccc(Br)c1)C(=O)O (mixture of isomers)
13 | 33 | Cc1cccc(CC(C(=O)O)[C@H](N)C(=O)O)c1 (mixture of isomers)
14 | 29 | N[C@H](C(=O)O)C(Cc1cccc([N+](=O)[O-])c1)C(=O)O (mixture of isomers)
15 | 0 | N[C@H](C(=O)O)C(Cc1cccc(F)c1)C(=O)O (stereo not given in full)
